CHRM4 agonist: agonists of human muscarinic M4 receptor (CHRM4) | CHO-K1 hM4/Gqi5, Fluo-8 calcium fluorescence; vehicle 0%, full acetylcholine response 100% | P08173 | hit rate 0.14% among 360,000 | activation, % at 3 µM;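 active means activation above the run mean over all test wells plus 3 SD, cut at about 32% in these data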;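 further: peak over basal fluorescence ratio per well then scaled between controls; 0% = DMSO wells and 100% = acetylcholine at EC100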
CHRM5 PAM: potentiates acetylcholine response at human M5 receptor. P08912. CHO-K1 hM5, Fluo-8 calcium, ACh EC20 PAM; 0% = ACh EC20, 100% = ACh EC100. activation, % at 3 µM. hit rate 0.3% among 360,000. AID 624038;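 active means activation above the run cutoff, the mean activation of all test compounds plus 3 SD, cut at about 18% in these data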
Target sequence (P08912 whole entry, looked up): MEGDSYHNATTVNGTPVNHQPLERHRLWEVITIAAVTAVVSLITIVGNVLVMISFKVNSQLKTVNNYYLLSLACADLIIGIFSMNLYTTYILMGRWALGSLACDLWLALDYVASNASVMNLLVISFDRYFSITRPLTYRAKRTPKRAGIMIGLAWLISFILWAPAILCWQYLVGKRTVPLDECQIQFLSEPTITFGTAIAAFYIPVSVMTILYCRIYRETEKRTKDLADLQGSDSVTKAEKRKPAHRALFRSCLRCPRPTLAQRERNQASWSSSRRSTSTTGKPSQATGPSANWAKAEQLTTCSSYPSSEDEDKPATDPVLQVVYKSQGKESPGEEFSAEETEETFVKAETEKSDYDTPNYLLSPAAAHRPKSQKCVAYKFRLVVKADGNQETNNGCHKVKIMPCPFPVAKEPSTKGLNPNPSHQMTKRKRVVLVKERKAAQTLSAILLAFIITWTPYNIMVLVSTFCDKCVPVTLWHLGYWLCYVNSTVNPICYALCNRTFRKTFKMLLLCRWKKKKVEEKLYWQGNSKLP
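system = human M5 receptor in CHO-K1 cells | reagent = EC20 acetylcholine as agonist stimulus | compound dosing = single-point, 3 µM nominal | incubation = Fluo-8 loading 80 min at 37 °C plus 30 min room temperature | detection = Fluo-8 calcium dye fluorescence, kinetic read | benchmarks = low control EC20 acetylcholine (0%), high control EC100 acetylcholine (100%)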
CHRM4 antagonist: CHRM4 antagonism in calcium assay. P08173. CHO-hM4 cells, ACh EC80, Fluo-8 calcium fluorescence. inhibition, % at 3 µM. hit rate 0.73% among 360,000. AID 624125;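 active means inhibition above its plate's cutoff, the mean inhibition of sample wells plus 3 SD, cut at about 27% in these data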;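 further: 0% = acetylcholine EC80 with DMSO and 100% = DMSO without agonist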
CHRM5 antagonist: blocks acetylcholine activation of human M5 receptor; CHO-hM5 cells, Fluo-8 calcium fluorescence, ACh EC80; P08912; inhibition, % at 3 µM; AID 624040; hit rate 0.59% among 360,000;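 active means inhibition above a per-plate cutoff, the mean of that plate's test compounds plus 3 SD, cut at about 27% in these data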;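 further: 0% = acetylcholine EC80 with DMSO and 100% = DMSO without agonist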
CHRM5 agonist: CHRM5 agonism in calcium assay | CHO-K1 hM5 cells, Fluo-8 calcium fluorescence; 0% DMSO wells, 100% maximal acetylcholine response | hit rate 0.19% among 360,000 | activation, % at 3 µM;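 active means activation above the run's mean over test compounds plus 3 SD, cut at about 23% in these data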;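 further: signal is peak over basal fluorescence ratio across the kinetic read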
M4 PAM: CHRM4 positive allosteric modulation | CHO-K1 hM4/Gqi5, Fluo-8 calcium fluorescence, ACh EC20; 0% = ACh EC20, 100% = maximal ACh | activation, % at 3 µM | hit rate 0.4% among 360,000;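 active means activation above its plate's cutoff, the mean activation of sample wells plus 3 SD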
* marks the source's active call; other numbers are inactive results; ! = a repeat was not active. A selection: hits, their analogues and other compounds. The true share with any hit is near 1.9%.

SMILES | CHRM4 agonist | CHRM5 PAM | CHRM4 antagonist | CHRM5 antagonist | CHRM5 agonist | M4 PAM
CC[C@H](C)Cc1cn([C@@H](CCCCN)C(=O)NCCCCCCCCCCC(=O)N2CCNCC2)nn1 | 0.0 | 6.7 | -4.5 | 2.5 | -9.9 | 3.4
Cc1nnc(SCCCOc2ccccc2)nc1C | 1.0 | -1.8 | -13.2 | 8.1 | 2.2 | 3.7
O=C(C1CCN(c2nnc(-n3cccc3)s2)CC1)N1CCN(Cc2ccc3c(c2)OCO3)CC1 | 6.0 | -4.1 | -2.0 | 3.0 | 3.0 | -1.2
CC(OC(=O)c1cccc(O)c1)C(=O)N(C)Cc1ccccc1 (stereo unspecified) | 0.7 | -5.9 | 5.1 | 7.2 | -0.4 | 1.8
CC1CCC(C(C)C)C(OC(=O)C[n+]2cc(-c3ccc(Cl)cc3)n3c2CCCCC3)C1 (stereo unspecified) | 1.7 | -16.1 | 19.0 | 75.1* | -9.5 | -15.2
Cc1nn(-c2ccccc2)c(Cl)c1CN(C(=O)CCl)c1ccc(Cl)cc1 | -2.0 | -16.8 | 41.7* | 24.3 | -5.6 | -33.3
CN(C)c1ccc(C2N3CC4(C)CN2CC(C)(C3)C4O)cc1 (stereo unspecified) | 1.2 | 0.7 | -28.6 | -9.7 | -0.6 | 11.5
CC(=O)Nc1ccc(NCN2C(=O)[C@@H]3[C@H]4CC[C@H](C4)[C@@H]3C2=O)cc1 | 0.6 | 1.7 | 2.1 | -0.7 | -1.7 | -1.5
CN1CCN(C(=O)N2c3ccccc3C=Cc3ccccc32)CC1 | 0.6 | -25.2 | 70.8* | 97.6* | -13.0 | -16.9
Cc1nc(C)c(-c2ccc(SCC(=O)Nc3ccc(C)c(Cl)c3)nn2)s1 | 4.0 | -0.6 | 8.8 | 1.2 | -2.4 | 0.3
O=[N+]([O-])c1ccc(Sc2cccc[n+]2[O-])c2nonc12 | 6.1 | -13.7 | 64.0* | 40.9* | 16.6 | -41.6
CCc1csc(CNC(=O)C2CCC(=O)N(Cc3cccc(OC)c3)C2)n1 (stereo unspecified) | -0.6 | 1.6 | -1.6 | 3.9 | 0.1 | 1.6
Cc1cc(OCCCC(=O)Nc2cccc(-n3cnnn3)c2)ccc1Cl | 18.7 | -17.0 | 12.7 | 27.2* | 5.8 | -13.5
O=C(CCN1CCN2CCCC2C1)N1c2ccccc2Sc2ccc(Cl)cc21 (stereo unspecified) | 1.3 | -10.0 | 16.1 | 10.6 | -6.9 | -18.0
O=C(COc1ccc(S(=O)(=O)N2CCOCC2)cc1)NCCc1ccc(Cl)cc1 | 5.8 | 1.2 | -5.7 | 2.0 | 0.7 | -3.0
C[C@@H]1C(NC(=O)c2ccccc2)CC2CC1C2(C)C (stereo partly specified) | -0.2 | 3.5 | -5.8 | -3.6 | -1.1 | 7.0
N#CNC(=Nc1ccccc1)SCc1ccc(C(=O)O)cc1 | 1.0 | 1.0 | 1.3 | -9.5 | -0.1 | 4.0
Cc1cc([N+](=O)[O-])nn1CCCC(=O)Nc1cc(Cl)ccc1Cl | 0.7 | -8.3 | 1.3 | 10.4 | -5.1 | -13.3
O=S(=O)(c1ccc(Cl)nc1)N(Cc1ccccc1)Cc1ccccc1 | -2.2 | -11.3 | 33.1* | 14.4 | -4.8 | -29.9
COCCN(C(=O)CCC(=O)Nc1ccccn1)C(C(=O)NCCC(C)C)c1ccc(C)cc1 (stereo unspecified) | 0.6 | 5.1 | 7.3 | 8.9 | -1.1 | -1.2
CCCCN1/C(=C/c2ccc3ccccc3[n+]2CC)Sc2ccccc21 | 21.6 | -14.1 | 21.2 | 38.6* | 16.0 | -3.8
Cc1ccc(S(=O)(=O)N2CCN(C(=O)Cn3cnc4c3c(=O)n(C)c(=O)n4C)CC2)cc1C | 2.3 | -5.4 | -0.8 | 0.3 | -4.8 | 0.5
O=S1(=O)CC(N2CCN(CC3CC3)CC2)CN1Cc1cn(Cc2ccccc2C(F)(F)F)nn1 (stereo unspecified) | 1.5 | 1.3 | -14.8 | -5.6 | -3.5 | 5.4
COC(=O)C1(C(=O)OC)CCCCN(S(=O)(=O)c2ccc(C)cc2)CCC1 | 9.6 | -7.3 | -7.9 | 2.3 | 3.0 | 7.5
O=C(/C(=C/O)N=Nc1ccccc1)c1ccc(Cl)cc1 | 0.6 | 19.4* | 0.0 | -12.1 | -1.9 | 6.5
SMILES | CHRM4 agonist | CHRM5 PAM | CHRM4 antagonist | CHRM5 antagonist | CHRM5 agonist | M4 PAM
COc1cccc(/C=C2\CCCCC2=O)c1 | -0.3 | 31.2* | -17.9 | -25.9 | -0.3 | 0.8
CCOc1ccc(NS(=O)(=O)c2ccc(C(=O)NCC(c3ccco3)N3CCCC3)cc2)cc1 (stereo unspecified) | 34.0* | 4.7 | -15.2 | 6.5 | 12.3 | -0.8
C[N+]1(CC2COC3(CCCCC3)O2)CCCC1 (stereo unspecified) | -0.4 | -5.0 | 4.4 | 7.6 | -7.5 | -10.2
O=C1CC(=C(c2ccccc2)c2ccccc2)C(=O)N1CCCCN1CCN(c2cccc(Cl)c2)CC1 | -2.2 | -18.1 | 39.8* | 11.1 | -8.2 | -19.6
COc1ccc(-c2cc(C(=O)OCC(=O)c3cccc([N+](=O)[O-])c3)c3cc(C)ccc3n2)cc1 | 2.8 | 17.1 | -7.9 | 13.3 | 4.2 | 23.0*
CCCCNc1c(-c2ccc(OC)c(Sc3ccc(OC)cc3)c2)nc2ccccn12 | 17.5 | -31.5 | 39.1* | 26.9* | -3.4 | -7.8
Nc1c(C(=O)c2ccc(Cl)cc2)sc2nc3c(cc12)CCC3 | 1.4 | -1.7 | 9.8 | 6.8 | -1.8 | 23.0*
O=C(CN1CCN(c2ccc([N+](=O)[O-])cc2)CC1)c1ccccc1 | 2.3 | -3.9 | 29.0* | 9.2 | -2.8 | -16.1
CCC(C)Sc1cc(-c2nc3ccc(C)cn3c2NCc2ccccc2)ccc1OC (stereo unspecified) | 14.8 | -38.7 | 72.0* | 29.1*! | -2.0 | -13.3
CN1CCN(c2ccncc2S(=O)(=O)N2CCCCC2)CC1 | 1.4 | -20.4 | -0.6 | -0.5 | -6.3 | -2.7
CNC(=S)N1CCN(c2cccc(OC)c2)CC1 | 2.3 | 6.7 | 32.9* | -0.7 | -1.4 | 17.4
NS(=O)(=O)c1ccc(NC(=O)C(=O)NCCC(=O)O)cc1 | 0.7 | 1.4 | -5.1 | 9.6 | 0.5 | 7.7
C=CCN1C(=O)S/C(=C\c2ccc(N3CCOCC3)cc2C)C1=O | 5.4 | -1.5 | -6.4 | 2.3 | 2.3 | 27.3*
Cc1cccc(NC(=S)NC2CCN(Cc3ccccc3)CC2)c1C | 4.8 | 8.7 | 4.9 | -6.8 | 0.2 | 23.6*
COC(=O)c1ccc(NC(=O)CNc2ccccc2)cc1 | 0.6 | 1.5 | 0.2 | 4.3 | -1.4 | 0.2
O=C(c1c(F)cccc1F)N(Cc1ccccn1)C1CC1 | 1.3 | 2.3 | -2.5 | 1.7 | -3.5 | 18.1*
CCCCn1c(N)c(N(CC(C)C)C(=O)c2cccc(S(=O)(=O)N3CCCCCC3)c2)c(=O)[nH]c1=O | 0.6 | 4.9 | -4.3 | 1.5 | -2.7 | 8.7
COc1cc(C(=O)NCC(c2ccco2)N2CCCC2)ccc1OCc1ccc(Cl)cc1Cl (stereo unspecified) | 4.9 | -42.7 | 51.9* | -11.4 | -11.1 | -16.6

Assay outcomes as filed in PubChem.
